Experimental data reported in ChEMBL document CHEMBL1147378, “Further lupane lactones from Kokoona ochracea” (1993).
Values after ≈ are worked out from the molar mass of the structure shown.

What was measured:
HT-1080 = assay: Cytotoxicity against human HT1080 cells after 48 hrs; format: functional; conditions: HT-1080, 48 h, read-out: ED50 (the source's name)
Summary of the method: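 HT-1080 cells exposed in triplicate to four concentrations (0.16–20 μg/ml) of compound from DMSO stock (0.5% v/v final). Incubation 48 h at 37° under 5% CO2. Read-out by cold 50% TCA fixation, sulforhodamine B staining and Tris-solubilized OD at 515 nm. ED50 derived from averaged % of DMSO-only controls.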

Lu1 = assay: Cytotoxicity against human Lu1 cells after 72 hrs; format: functional; conditions: Lu1, 72 h, read-out: ED50 (the source's name)
Summary of the method: (§1)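 Cells in media with penicillin, streptomycin, fungizone and NaHCO3, pH 7.1–7.2. Compounds dissolved in DMSO (0.5% v/v final) and tested in triplicate at four concentrations (0.16–20 μg/ml). Incubation 72 h at 37° under 5% CO2. Cells fixed in cold 50% TCA and stained with sulforhodamine B. Bound dye solubilized in 10 mM Tris base, OD read at 515 nm. ED50 taken from averaged % of DMSO-only controls.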

ZR-75-1 = assay: Cytotoxicity against human ZR-75-1 cells after 72 hrs; format: functional; conditions: ZR-75-1, 72 h, read-out: ED50 (the source's name); summary of the method: as §1
[1] = Cytotoxicity against human multidrug-resistant KBV1 cells in absence of vinblastine after 72 hrs; format: functional; conditions: KB-V1, 72 h, read-out: ED50 (the source's name); summary of the method: as §1
[2] = Cytotoxicity against human U373 cells after 96 hrs; format: functional, U-373MG ATCC; conditions: U373 MG, read-out: ED50 (the source's name)
Summary of the method: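 U373 cells grown in medium without fungizone. Treated in triplicate with four concentrations (0.16–20 μg/ml), DMSO 0.5% v/v final. Incubation 96 h at 37° under 5% CO2. Sulforhodamine B protein stain after cold 50% TCA fixation, OD 515 nm. ED50 derived from averaged % of DMSO-only controls.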

[3] = Cytotoxicity against human multidrug-resistant KBV1 cells in presence of vinblastine after 72 hrs; format: functional; conditions: KB-V1, 72 h, read-out: ED50 (the source's name)
SK-MEL-2 = assay: Cytotoxicity against human SK-MEL-2 cells after 72 hrs; format: functional; conditions: SK-MEL-2, 72 h, read-out: ED50 (the source's name)
Summary of the method: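 MEL-2 cells kept in a closed container. Treated in triplicate at four concentrations (0.16–20 μg/ml), DMSO 0.5% v/v final. Incubation 72 h at 37° without CO2. Cells fixed with cold 50% TCA, stained with sulforhodamine B, dye solubilized in 10 mM Tris, OD 515 nm. ED50 derived from averaged % of DMSO-only controls.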

[4] = Cytotoxicity against human BC1 cells after 72 hrs; format: functional; conditions: BC1, 72 h, read-out: ED50 (the source's name); summary of the method: as §1
A-431 = assay: Cytotoxicity against human A431 cells after 72 hrs; format: functional; conditions: A-431, 72 h, read-out: ED50 (the source's name); summary of the method: as §1
LNCaP = assay: Cytotoxicity against human LNCAP cells after 72 hrs; format: functional; conditions: read-out: ED50 (the source's name); summary of the method: as §1
Col2 = assay: Cytotoxicity against human Col2 cells after 72 hrs; format: functional; conditions: Col2, 72 h, read-out: ED50 (the source's name); summary of the method: as §1
KB = assay: Cytotoxicity against human KB cells after 72 hrs; format: functional; conditions: read-out: ED50 (the source's name); summary of the method: as §1
P388 = assay: Cytotoxicity against mouse P388 cells after 48 hrs; format: functional; conditions: P388, 48 h, read-out: ED50 (the source's name)
Summary of the method: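 Murine P-388 cells grown in medium without fungizone. Treated in triplicate at four concentrations (0.16–20 μg/ml), DMSO 0.5% v/v final. Incubation 48 h at 37° under 5% CO2. Fixed with 20% TCA, stained with sulforhodamine B, Tris-solubilized OD read at 515 nm. ED50 derived from averaged % of DMSO-only controls.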

Row | Compound | EC50 (HT-1080) [µg/mL] | EC50 (Lu1) [µg/mL] | EC50 (ZR-75-1) [µg/mL] | EC50 [1] [µg/mL] | EC50 [2] [µg/mL] | EC50 [3] [µg/mL] | EC50 (SK-MEL-2) [µg/mL] | EC50 [4] [µg/mL] | EC50 (A-431) [µg/mL] | EC50 (LNCaP) [µg/mL] | EC50 (Col2) [µg/mL] | EC50 (KB) [µg/mL] | EC50 (P388) [µg/mL]
1 | CC(=O)OC[C@]1(OC(C)=O)C(=O)O[C@@H]2C[C@]3(C)CC[C@]4(C)[C@@H](CC[C@@H]5[C@@]6(C)CCC(=O)C(C)(C)[C@@H]6CC[C@]54C)[C@@H]3[C@@H]21 | > 20 | > 20 | 11.5 (≈ 20.1 µM) | 18.3 (≈ 32.1 µM) | > 20 | 6.7 | 6.2 (≈ 10.9 µM) | > 20 | > 20 | > 20 | > 20 | 16.8 (≈ 29.4 µM) | 4.8 (≈ 8.41 µM)
2 | CC(=O)OC[C@]1(O)C(=O)O[C@@H]2C[C@]3(C)CC[C@]4(C)[C@@H](CC[C@@H]5[C@@]6(C)CCC(=O)C(C)(C)[C@@H]6CC[C@]54C)[C@@H]3[C@@H]21 | > 20 | > 20 | > 20 | 14.6 (≈ 27.6 µM) | > 20 | 11.7 | 20 (≈ 37.8 µM) | > 20 | > 20 | > 20 | > 20 | 16.7 (≈ 31.6 µM) | 4.6 (≈ 8.7 µM)
3 | CC1(C)C(=O)CC[C@]2(C)[C@H]3CC[C@H]4[C@@H]5[C@H]6[C@@H](C[C@]5(C)CC[C@@]4(C)[C@]3(C)CC[C@@H]12)OC(=O)[C@@]6(O)CO [OCHRACEOLIDE D] | 14.7 (≈ 30.2 µM) | > 20 | > 20 | > 20 | 3.9 (≈ 8.01 µM) | > 20 | > 20 | > 20 | 9.5 (≈ 19.5 µM) | 15.5 (≈ 31.8 µM) | > 20 | > 20 | > 5
4 | C=C1C(=O)O[C@@H]2C[C@]3(CO)CC[C@]4(C)[C@@H](CC[C@@H]5[C@@]6(C)CCC(=O)C(C)(C)[C@@H]6CC[C@]54C)[C@@H]3[C@H]12 [OCHRACEOLIDE E] | 12.2 (≈ 26 µM) | > 20 | 18.8 (≈ 40.1 µM) | > 20 | 8.6 (≈ 18.3 µM) | > 20 | 11.9 (≈ 25.4 µM) | > 20 | > 20 | > 20 | > 20 | > 20 | > 5
